Laboratory results published in PMC8963331 (Toxicological Sciences, 2022).
Entries after “also recorded” stand apart in the source; their conditions may differ. Where two headings read alike, the source gives them in different places. Marks after values point to notes of the source that are not given here.

What was measured:
[1] = Dog repeat-dose toxicity studies: plasma toxicokinetics; assay type: in vivo
[2] = Rat fertility and early embryonic development; assay type: in vivo; conditions: both, Sprague-Dawley (Crl:CD), rat, in vivo, oral
[3] = system: Crl:CD Sprague Dawley (SD) rats; assay: Rat fertility and early embryonic development; assay type: in vivo; conditions: for Fertility index / Mating index / Pregnancy rate / Females mated: rat FEED; for Females mated: 22 females paired
beagle dogs = assay: Dog 4-, 13-, 39-week repeat-dose general toxicity studies; assay type: in vivo
[4] = as above; assay type: in vivo; conditions: both, beagle, dog, in vivo, oral
[5] = system: Crl:CD Sprague Dawley (SD) rats; assay: Rat 4-, 13-, 26-week repeat-dose general toxicity studies; assay type: in vivo
Method in brief: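 Crl:CD Sprague Dawley rats, 7–8 weeks old at start, dosed daily by oral gavage (10 ml/kg) at 0 (vehicle), 30, 100 or 1000 mg/kg/day for 4, 13 or 26 weeks. n = 10/sex/group, plus 4-week dose-free recovery (n = 5/sex). Rats fasted overnight. Hematology, coagulation and clinical chemistry sampled at baseline, end of dosing and end of recovery. Sexes pooled; treated groups compared with vehicle; variance homogeneity by […] Levene test.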

humans = conditions: QD, ref Sandborn et al., 2020, cited from earlier work
[6] = system: JAK1, JAK2, JAK3, and TYK2; conditions: ref Sandborn et al., 2020; cited from earlier work
[7] = mice; 10 mg/kg oral; ref Sandborn et al., 2020; cited from earlier work
[8] = Exposure comparisons stated jointly for several nonclinical species; assay type: in vivo, rat, dog, rabbit
[9] = Human plasma protein binding; assay type: in vitro ADME
[10] = dog, 39-week study, 100 mg/kg/day
[11] = dog, 39-week study, 100 mg/kg/day, reversible
[12] = dog, 39-week study, 30 and 100 mg/kg/day
[13] = rat, 4 weeks, 1000 mg/kg/day, reversible
[14] = rat, 13 weeks, 1000 mg/kg/day, reversible
[15] = rat, 26 weeks, 1000 mg/kg/day, reversible

Cc1cc(Nc2cc3ncccc3c(N[C@@H]3C[C@H]4CC[C@@H](C3)N4CCC#N)n2)n[nH]1 [izencitinib, Izencitinib]
nonclinical:clinical systemic AUC margin at the NOAEL ([1]; dog 39-week study, 30 mg/kg/day, vs human 300 mg QD): 8 fold
Mean Cave ([1]; dog female, 10 mg/kg/day oral, 4 weeks, last day of dosing): 1.90 ng/mL
Mean Cave ([1]; dog female, 10 mg/kg/day oral, 13 weeks, last day of dosing): 1.53 ng/mL
Mean Cave ([1]; dog female, 10 mg/kg/day oral, 39 weeks, last day of dosing): 3.11 ng/mL
Mean Cave ([1]; dog female, 30 mg/kg/day oral, 4 weeks, last day of dosing): 14.8 ng/mL
Mean Cave ([1]; dog female, 30 mg/kg/day oral, 13 weeks, last day of dosing): 10.8 ng/mL
Mean Cave ([1]; dog female, 30 mg/kg/day oral, 39 weeks, last day of dosing): 20.5 ng/mL
Mean Cave ([1]; dog female, 100 mg/kg/day oral, 13 weeks, last day of dosing): 96.7 ng/mL
Mean Cave ([1]; dog female, 100 mg/kg/day oral, 39-week study, week 28 (day 197)): 131 ng/mL
Mean Cave ([1]; dog male, 10 mg/kg/day oral, 4 weeks, last day of dosing): 2.30 ng/mL
Mean Cave ([1]; dog male, 10 mg/kg/day oral, 13 weeks, last day of dosing): 1.61 ng/mL
Mean Cave ([1]; dog male, 10 mg/kg/day oral, 39 weeks, last day of dosing): 2.08 ng/mL
Mean Cave ([1]; dog male, 30 mg/kg/day oral, 4 weeks, last day of dosing): 19.1 ng/mL
Mean Cave ([1]; dog male, 30 mg/kg/day oral, 13 weeks, last day of dosing): 12.5 ng/mL
Mean Cave ([1]; dog male, 30 mg/kg/day oral, 39 weeks, last day of dosing): 15.9 ng/mL
Mean Cave ([1]; dog male, 100 mg/kg/day oral, 13 weeks, last day of dosing): 190 ng/mL
Mean Cave ([1]; dog male, 100 mg/kg/day oral, 39-week study, week 28 (day 197)): 69.6 ng/mL
plasma Cave:protein-corrected JAK IC50 ratio ([1]; dog, 10 mg/kg/day): < 1 ×
plasma Cave:uncorrected JAK IC50 ratio ([1]; dog, 10 mg/kg/day): < 1 ×
plasma Cave:protein-corrected JAK IC50 ratio ([1]; dog, 30 mg/kg/day): < 1 ×
plasma Cave:uncorrected JAK IC50 ratio ([1]; dog, 30 mg/kg/day): 1 ×
time within the therapeutic range ([1]; dog, 30 mg/kg/day): 6 to 9 h
plasma Cave:protein-corrected JAK IC50 ratio ([1]; dog, 100 mg/kg/day): 1–2 ×
plasma Cave:uncorrected JAK IC50 ratio ([1]; dog, 100 mg/kg/day): 7–11 ×
time at supratherapeutic plasma concentrations ([1]; dog, 100 mg/kg/day, all studies): up to 24 h
plasma Cave:uncorrected JAK IC50 ratio ([1]; dog, ≥100 mg/kg/day): ≥ 7 ×
NOAEL [2]: 1000 mg/kg/day
Fertility index ([3]; 30 mg/kg/day oral): 90.9%
Mating index ([3]; 30 mg/kg/day oral): 100.0%
Pregnancy rate ([3]; 30 mg/kg/day oral): 90.9%
Females mated ([3]; 30 mg/kg/day oral): 22 n
Females mated ([3]; 100 mg/kg/day oral): 21 n
Fertility index ([3]; 1000 mg/kg/day oral): 95.2%
Mating index ([3]; 1000 mg/kg/day oral): 95.5%
Pregnancy rate ([3]; 1000 mg/kg/day oral): 90.9%
Females mated ([3]; 1000 mg/kg/day oral): 21 n
effect on male or female fertility ([3]; rat, up to 1000 mg/kg/day): did not affect; also recorded: No effects
effects on ophthalmology, electrocardiography, food consumption, urinalysis (beagle dogs; all dog studies): No effects
tolerability (beagle dogs; dog 4-week study, 300 mg/kg/day, after 12–13 days): not tolerated
early euthanasia (beagle dogs; dog 4-week study, 300/100 mg/kg/day, days 18 and 19): 3 dogs
early euthanasia (beagle dogs; dog 39-week study, 100 mg/kg/day, at 25–26 weeks, skin observations): 2 dogs
organ weights and microscopic findings in male reproductive tissues (beagle dogs; dog repeat-dose studies, up to highest tested doses): no microscopic findings
effects on lipid levels (beagle dogs; dog repeat-dose toxicity studies, any dose): no effects
dose with decreased hematopoietic and lymphoid cellularity (microscopic) (beagle dogs; dog, 4- and 13-week studies): ≥ 100 mg/kg/day
red blood cell parameters, change (beagle dogs; dog, 4- and 13-week studies, 100 mg/kg/day, reversible): 0.82–0.85 ×
changes in reticulocyte levels (beagle dogs; dog, 4- and 13-week studies, any dose): No changes
no observed adverse effect level (beagle dogs; dog, 4 weeks): 30^c mg/kg/day
effects on white blood cell parameters (beagle dogs; dog, 4 weeks, end of dosing phase): No significant effects
fibrinogen levels, change (beagle dogs; dog, 13- and 39-week studies, 100 mg/kg/day): 1.3–1.4 ×
effects on white blood cell, lymphocyte, or neutrophil counts (beagle dogs; dog, 13 weeks): No izencitinib-related effects
no observed adverse effect level (beagle dogs; dog, 13 weeks): 30^c mg/kg/day
platelets, change (beagle dogs; dog, 13 weeks, 100 mg/kg/day, reversible): 1.5 ×
dose with decreased hematopoietic and lymphoid cellularity (microscopic) (beagle dogs; dog, 39-week study): ≥ 30 mg/kg/day
red blood cell parameters, change (beagle dogs; [10]): 0.76–0.79 ×
tolerability (beagle dogs; [10]): not tolerated
hemoglobin levels, change (beagle dogs; dog, 39-week study, 100 mg/kg/day, after recovery): 0.87 ×
white blood cell counts, change (beagle dogs; dog, 39-week study, 100 mg/kg/day, recovery animals): 1.3 ×
helper T cells (immunophenotyping), change (beagle dogs; [11]): 0.71 ×
lymphocyte counts, change (beagle dogs; [11]): 0.70 ×
total T cells (immunophenotyping), change (beagle dogs; [11]): 0.71 ×
total lymphocytes (immunophenotyping), change (beagle dogs; [11]): 0.70 ×
B cells (immunophenotyping), change (beagle dogs; dog, 39-week study, 100 mg/kg/day, without reversibility in 4-week recovery): 0.59 ×
neutrophils, change (beagle dogs; [12]): 1.3–1.5 ×
platelets, change (beagle dogs; [12]): 1.3–2.2 ×
hematocrit, change (beagle dogs; dog, 39-week study, 30 and 100 mg/kg/day, after recovery): 0.90–0.92 ×
reticulocytes, change (beagle dogs; dog, 39-week study, 30 and 100 mg/kg/day, reversible): 0.45–0.51 ×
red blood cell parameters, change (beagle dogs; dog, 39 weeks, 30 mg/kg/day): 0.90–0.91 ×
white blood cell counts, change (beagle dogs; dog, 39 weeks, 30 mg/kg/day, end of dosing phase): 1.2 ×
effects on prothrombin time or activated partial thromboplastin time (beagle dogs; dog, any dose, 3 studies): No effects
microscopic findings in GI tissues (beagle dogs; dog, up to 100 mg/kg/day, all 3 studies): no adverse microscopic findings
NOAEL at 39 weeks [4]: 30 mg/kg/day
organ weights and microscopic findings in male reproductive tissues ([5]; rat repeat-dose studies, up to highest tested doses): no microscopic findings
effects on lipid levels ([5]; rat repeat-dose toxicity studies, any dose): no effects
spleen weight, change ([5]; rat, 100 mg/kg/day): 0.87 ×
spleen weight, change ([5]; rat, 1000 mg/kg/day): 0.78–0.86 ×
no observed adverse effect level ([5]; rat, 4 weeks): 1000^c mg/kg/day
platelet counts, change ([5]; rat, 4 weeks, 100 mg/kg/day, reversible): 1.1 ×
lymphocyte counts, change [5, 13]: 0.64 ×
platelet counts, change [5, 13]: 1.2 ×
white blood cell counts, change [5, 13]: 0.66 ×
changes in red blood cell parameters ([5]; rat, 4 weeks, any dose): No changes
no observed adverse effect level ([5]; rat, 13 weeks): 1000^c mg/kg/day
lymphocyte counts, change ([5]; rat, 13 weeks, 100 mg/kg/day, reversible): 0.78 ×
hemoglobin levels, change ([5]; rat, 13 weeks, 1000 mg/kg/day, end of dosing): 0.97 ×
hemoglobin levels, change ([5]; rat, 13 weeks, 1000 mg/kg/day, end of recovery period): 0.95 ×
lymphocyte counts, change [5, 14]: 0.64 ×
platelet counts, change [5, 14]: 1.2 ×
red blood cell counts, change [5, 14]: 0.96 ×
white blood cell counts, change [5, 14]: 0.74 ×
platelet counts, change ([5]; rat, 26 weeks, 1000 mg/kg/day): 1.1 ×
white blood cell counts, change ([5]; rat, 26 weeks, 1000 mg/kg/day): 0.68 ×
incidence of minimally decreased lymphoid cellularity, females [5, 15]: 1 of 10
incidence of minimally decreased lymphoid cellularity, males [5, 15]: 4 of 10
hemoglobin levels, change ([5]; rat, 26 weeks, all dose levels): 0.95 ×
effects on food consumption, ophthalmic evaluations, clinical chemistry, urinalysis ([5]; rat, all repeat-dose studies): no effects
changes in reticulocyte levels ([5]; rat, any dose, 3 studies): No changes
effects on neutrophils ([5]; rat, any dose, 3 studies): No izencitinib-related effects
changes in coagulation parameters ([5]; rat, any dose, all 3 studies): no changes
other changes in organ weights or microscopic effects, including GI tissues ([5]; rat, up to 1000 mg/kg/day, all studies): No other changes
tolerability ([5]; rat, up to highest tested dose 1000 mg/kg/day, 4-, 13-, 26-week studies): well-tolerated
dose up to which well tolerated (humans; phase 1b, ulcerative colitis patients): 270 mg
dose up to which well tolerated (humans; phase 1 single ascending dose): 1000 mg
human cellular JAK IC50 range, uncorrected [6]: 0.01273 to 0.08031 µg/mL
colon:plasma AUC ratio [7]: 3883
nonclinical:clinical systemic exposure (AUC) ratio at the NOAEL dose ([8]; rat and dog general toxicity studies, each study, vs human 300 mg QD): 6- to 18 fold
fetal exposure ([8]; rat and rabbit EFD studies): negligible
maternal plasma Cave:JAK IC50 ratio ([8]; rat and rabbit EFD studies): 2–6 ×
Cave:uncorrected IC50 ratio ([8]; rat and rabbit EFD, highest dose tested): ≥ 2 ×
fraction unbound [9]: 0.146
